Laboratory results reported in BindingDB's records for doi:10.1016/j.bmcl.2007.03.101 (Eli Lilly, 2007).

Molecular target: T1, 5-hydroxytryptamine receptor 1A (Homo sapiens, UniProt P08908)
T1 sequence (P08908 whole entry): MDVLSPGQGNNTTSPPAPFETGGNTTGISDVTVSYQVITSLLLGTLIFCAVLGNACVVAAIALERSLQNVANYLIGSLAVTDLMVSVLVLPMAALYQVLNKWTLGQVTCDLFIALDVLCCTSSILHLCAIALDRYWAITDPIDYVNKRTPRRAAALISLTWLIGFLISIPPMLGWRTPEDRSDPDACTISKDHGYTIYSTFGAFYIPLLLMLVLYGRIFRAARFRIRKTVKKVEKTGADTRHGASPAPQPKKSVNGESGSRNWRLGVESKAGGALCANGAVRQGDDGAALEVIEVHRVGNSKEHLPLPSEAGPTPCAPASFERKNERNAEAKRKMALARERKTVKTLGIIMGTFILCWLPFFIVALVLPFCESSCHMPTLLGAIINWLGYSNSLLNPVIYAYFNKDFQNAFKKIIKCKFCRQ
Assay: Displacement of [3H]8-OH-DPAT from human 5HT1A expressed in LM(tk-) cells
Outline: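 Human 5-HT1A was cloned into L-M(tk-) cells, and membrane homogenates were prepared. Binding used [3H]-8-OH-DPAT as radioligand. Ki (nM) is the mean of runs in triplicate.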

Ki: 13 nM
Compound: C[C@H]1CN(c2cccc3cc(F)ccc23)CCN1CC[C@H]1OCC2=CC(C(N)=O)=CCC21 (stereo partly drawn) [(1R)-1-(2-((S)-4-(6-fluoronaphthalen-1-yl)-2-methylpiperazin-1-yl)ethyl)-1,3,7,7a-tetrahydroisobenzofuran-5-carboxamide]
